Measurements: PubChem BioAssay
A number with no mark means an inactive call. Results filed as inconclusive are left out. Calls of active or inactive are those of the source.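 How the source made its calls, unless noted: active means growth inhibition above 25% in both replicates, a cutoff set 3 SD above the mean; inconclusive means above 25% in only one replicate; inactive means the rest.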

Columns and labels:
[1] = OD615 S. cerevisiae growth inhibition, permissive medium, pilot counter-assay, permissive growth control for S. cerevisiae lifespan shortening project (AID 705); details: OD615, 24 h, at 10 µM, stronger effect = higher value
Summary of the method: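 System: S. cerevisiae with engineered DeaD lifespan system. Medium: SC raffinose/galactose permissive medium. Doses: single compound dose of 10 µM, 0.25% DMSO final. Schedule: 24 h exposure, 30 °C. Measured by: OD615 turbidity read. Read-out: growth inhibition.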

[2] = Restrictive medium S. cerevisiae growth inhibition, OD615, pilot screen of yeast lifespan reduction project, restrictive growth control (AID 706;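 active means growth inhibition above a set limit, 3 SD over mean compound inhibition, in both replicates, cut at about 43% in these data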;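 further: modified DeaD lifespan yeast strain shifted to restrictive glucose medium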); details: OD615, 48 h, at 10 µM, stronger effect = higher value
Summary of the method: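 Assay system – genetically modified Saccharomyces cerevisiae, DeaD replicative lifespan assay strain · Medium – CSMM-D glucose medium · Doses – 10 µM compound, 0.25% DMSO · Times – 4 h pre-incubation, 48 h exposure at 30 °C · Signal – optical density at 615 nm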

[3] = viability gain of MRP-1-high H69AR cells under doxorubicin, pilot screen, MRP-1 activator project, CellTiter-Glo, duplicate (AID 807;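 active means viability increase at or above a cutoff of the median across tested compounds plus 3 SD, cut at about 8.5% in these data, passing the limit was not always enough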;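 further: compound pretreatment 18-22 h then 72 h combined with doxorubicin; 0% = doxorubicin alone and 100% = vehicle without doxorubicin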); details: H69AR viability with doxorubicin, CellTiter-Glo luminescence; at 10 µM; stronger effect = higher value
[4] = growth suppression of beta-catenin knockout HCT116, pilot screen, human colon tumor cells (AID 823;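 active means cell viability at or below a set limit in both duplicate runs, the limit being the all-compound median minus 4 SD, cut at about 23% in these data, passing the limit was not always enough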;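 further: 0% = wells killed by 20 µM Hyamine and 100% = untreated DMSO cell wells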); details: CellTiter-Glo, 60 h, at 10 µM, stronger effect = lower value
[5] = growth suppression of PTEN-deleted HCT116, pilot screen, cell-based, HCT116 clonal line, CellTiter-Glo (AID 824;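 active means viability at or below 27.92% in each of two runs, the all-compound median minus 4 SD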;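 further: 0% = 20 µM Hyamine control and 100% = vehicle cell control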); details: 60 h, at 10 µM, stronger effect = lower value
[6] = inhibitors of the yeast RAM network, pilot screen, dse1pr::URA3 reporter, 5-FOA selection (AID 869;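 active means inhibition over a set limit, the all-compound mean plus 3 SD, in both replicate runs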;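 further: 0% = DMSO wells with no growth and 100% = 10 µM 1-NA-PP1 with full growth; RAM network block rescues cells from 5-FOA so hits raise OD615 growth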); details: S. cerevisiae dse1pr::URA3 5-FOA growth, OD615, 2 d; at 10 µM; stronger effect = higher value; strain carries analog-sensitive mutant Cbk1 kinase
[7] = RAM signaling pathway blockade in yeast – S. cerevisiae, Pdr1DBD-CYC8 efflux-inhibited sensitized strain, primary screen (AID 1298;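 active means RAM network inhibition above 8.4% in each of two replicates, 3 SD over the compound average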;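 further: 0% = DMSO untreated cells without growth and 100% = 10 µM 1-NA-PP1 full growth; higher means more yeast growth rescued from 5-FOA killing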); details: S. cerevisiae cbk1-as DSE1-URA3 strain, 5-FOA growth OD615, 2 d; at 50 µM; stronger effect = higher value

Row | Structure (SMILES) | growth inhibition [1] [%] | growth inhibition [2] [%] | viability increase [3] [%] | viability [4] | viability [5] | inhibition [6] [%] | RAM network inhibition [7] [%]
1 | COc1ccc(-n2c(Cn3c(=O)sc4ccccc43)nnc2SCC(=O)N2CCOCC2)cc1 | -0.33 | 7.95 | 0.3 | 102% | 97% | 0.235 | 1.66
2 | CCOC(=O)C1CCN(C(=O)C2c3ccccc3C(=O)N(C)C2c2ccc(OC)cc2)CC1 (configuration not stated) | -7.75 | -16.1 | -4.5 | 76.3% | 85.8% | 2.1 | 1.79
3 | CCOCCn1c(SCc2ccc(C)cc2)nc2c1c(=O)[nH]c(=O)n2C | -5.33 | 3.62 | -3.46 | 92.5% | 95.1% | 1.49 | 4.28
4 | COc1ccc(C(c2sc3ncnn3c2O)N2CCN(c3ccccc3F)CC2)cc1OC (configuration not stated) | 0.27 | 11.7 | 1.69 | 103% | 92% | 1.3 | 1.06
5 | COc1ccccc1-c1nc(-c2ccccn2)no1 | -10.5 | -2.21 | -5.99 | 45.5% | 39.7% | 0.975 | 0.42
6 | Cn1cc(SCC(=O)N2CCN(c3ccccc3)CC2)c2ccccc21 | -0.395 | 11.5 | -4.68 | 91.3% | 88.4% | 1.52 | 7.36
7 | CCC(=O)N1c2ccccc2-c2nnc(SC)nc2OC1c1ccc(N(C)C)cc1 (configuration not stated) | -3.95 | 4.3 | -6.55 | 93.8% | 91.5% | 3.08 | 1.82
8 | O=C(NC1CCCC1)C1C2C=CC3(CN(Cc4cccs4)C(=O)C13)O2 (configuration not stated) | -17.8 | -17.1 | -1.96 | 94.8% | 101% | 0.615 | 5
9 | O=C(CC1SC(=Nc2ccccc2)N(CCCCO)C1=O)NCc1ccccc1 (configuration not stated) | -5.1 | -5.89 | -2.74 | 89.5% | 86.4% | 0.065 | 5.21
10 | CCOc1ccc(Nc2ncnc(N)n2)cc1 | -16 | -1.21 | 0.15 | 97.4% | 102% | 0.055 | 1.11
11 | CC(=O)Nc1cc2c(cc1C(=O)c1ccccc1)OCCO2 | -3.76 | 7.87 | -0.99 | 95.2% | 92.9% | 1.35 | 0.89
12 | Cn1c(=O)oc2cc(S(=O)(=O)N3CCCC(C(=O)NCCN4CCOCC4)C3)ccc21 (configuration not stated) | -1 | 10.4 | -0.15 | 103% | 108% | 0.68 | 4.15
13 | O=C(NCCc1ccc(Cl)cc1)c1cnc2n(c1=O)CCS2 | -1.75 | -8.11 | 3.85 | 95% | 92.1% | 0.37 | 9.74
14 | CNC(=O)N(C1=NCC(C)(C)S1)c1ccc(F)c(Cl)c1 | -4.53 | -16.6 | -6.94 | 40.4% | 35.7% | 1.26 | 4.61
15 | CCOc1ccc(C(=O)Nc2c3c(nn2-c2cccc(C)c2C)CS(=O)C3)cc1 (configuration not stated) | -1.6 | 3.53 | -0.32 | 98.4% | 96.2% | 1.62 | 2.34
16 | CCCCCn1c(=N)n(CC(O)COc2ccccc2OC)c2ccccc21 (configuration not stated) | -4.93 | 4.88 | -7.9 | 15.6% (active) | 21.9% (active) | -0.235 | 0.4
